Measurements of several laboratories.
Lines come from different studies, so protocols differ. ≈ marks a conversion by molar mass, not a printed value.
Organism: Staphylococcus epidermidis

Cc1ccc2[nH]c3c(c2c1)CCCC3NCCc1ccc(O)cc1 (centres unmarked) — MIC (microbial growth, broth dilution; MRSE): 16 µg/mL
CN[C@H](CC(C)C)C(=O)N[C@H]1C(=O)N[C@@H](CC(N)=O)C(=O)N[C@H]2C(=O)N[C@H]3C(=O)N[C@H](C(=O)N[C@H](C(=O)O)c4cc(O)cc(O)c4-c4cc3ccc4O)[C@H](O)c3ccc(c(Cl)c3)Oc3cc2cc(c3O[C@@H]2O[C@H](CO)[C@@H](O)[C@H](O)[C@H]2O[C@H]2C[C@](C)(N)[C@H](O)[C@H](C)O2)Oc2ccc(cc2Cl)[C@H]1O — MIC (microbial growth, broth dilution; 12228; 16 h): 1.56 µM
CN[C@H](CC(C)C)C(=O)N[C@H]1C(=O)N[C@@H](CC(N)=O)C(=O)N[C@H]2C(=O)N[C@H]3C(=O)N[C@H](C(=O)N[C@H](C(=O)O)c4cc(O)cc(O)c4-c4cc3ccc4O)[C@H](O)c3ccc(c(Cl)c3)Oc3cc2cc(c3O[C@@H]2O[C@H](CO)[C@@H](O)[C@H](O)[C@H]2O[C@H]2C[C@](C)(N)[C@H](O)[C@H](C)O2)Oc2ccc(cc2Cl)[C@H]1O — MIC (microbial growth; ATCC14990): 0.5 µg/mL
CCCCCCCCCC(=O)N[C@@H](Cc1c[nH]c2ccccc12)C(=O)N[C@H](CC(N)=O)C(=O)N[C@@H](CC(=O)O)C(=O)N[C@@H]1C(=O)NCC(=O)N[C@@H](CCCN)C(=O)N[C@@H](CC(=O)O)C(=O)N[C@H](C)C(=O)N[C@@H](CC(=O)O)C(=O)NCC(=O)N[C@H](CO)C(=O)N[C@@H]([C@H](C)CC(=O)O)C(=O)N[C@@H](CC(=O)c2ccccc2N)C(=O)O[C@@H]1C — MIC (microbial growth, broth dilution; ATCC35984; drug-resistant strain): 1 µg/mL
Cc1c(NN=C(C#N)C2=NC(=O)CS2)c(=O)n(-c2ccccc2)n1C — MBC (microbial killing, broth dilution): 1 µg/mL (≈ 2.82 µM)
Cc1ccc2[nH]c3c(c2c1)CCCC3NCCc1ccc(Br)cc1 (centres unmarked) — MIC (microbial growth, broth dilution; MRSE): 4 µg/mL
CCCCCC/C=C\CCCCCCCCCc1cc(O)cc(O)c1 — MIC (microbial growth, broth dilution; ATCC35984; drug-resistant strain): > 64 µg/mL
CN[C@H](CC(C)C)C(=O)N[C@H]1C(=O)N[C@@H](CC(N)=O)C(=O)N[C@H]2C(=O)N[C@H]3C(=O)N[C@H](C(=O)N[C@H](C(=O)O)c4cc(O)cc(O)c4-c4cc3ccc4O)[C@H](O)c3ccc(c(Cl)c3)Oc3cc2cc(c3O[C@@H]2O[C@H](CO)[C@@H](O)[C@H](O)[C@H]2O[C@H]2C[C@](C)(N)[C@H](O)[C@H](C)O2)Oc2ccc(cc2Cl)[C@H]1O — MIC (microbial growth, broth dilution; 12228): 0.78 µM
